Active and inactive are the calls of the source. The rule behind the calls is not given here.
Columns and labels:
[1] = test system: SH-SY5Y; assay: Neuroprotective activity in human SH-SY5Y cells; type: functional, cell-based
Summary of the method: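 SH-SY5Y cells seeded at 2 × 10^5/mL in DMEM-F12 with 5% FBS; after 24 h medium replaced by supernatant of THP-1 cells stimulated 24 h with LPS + IFN-γ, or by medium containing 250 µM H2O2, with compound added at transfer. Cell death measured by LDH assay 72 h later; five independent experiments; randomized block ANOVA.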

[2] = test system: THP-1; assay: Antiinflammatory activity in human THP1 cells assessed as reduction in LPS and IFN-gamma-induced MCP level after 24 hrs; type: functional, cell-based; conditions: Homo sapiens, THP-1, 24 h; read-out: IC50
Summary of the method: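 THP-1 cells (5 × 10^5 cells/mL, DMEM-F12 with 5% FBS) pretreated 15 min with compound or DMSO vehicle, then stimulated with 0.5 µg/mL LPS plus 150 U/mL IFN-γ. After 24 h, MCP-1 in cell-free medium measured by ELISA. IC50 estimated from concentration–response; randomized block ANOVA.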

[3] = target: T1, Prostaglandin G/H synthase 2 (Homo sapiens) (UniProt P35354); assay: Inhibition of human COX2 at 100 uM
T1 sequence (whole entry): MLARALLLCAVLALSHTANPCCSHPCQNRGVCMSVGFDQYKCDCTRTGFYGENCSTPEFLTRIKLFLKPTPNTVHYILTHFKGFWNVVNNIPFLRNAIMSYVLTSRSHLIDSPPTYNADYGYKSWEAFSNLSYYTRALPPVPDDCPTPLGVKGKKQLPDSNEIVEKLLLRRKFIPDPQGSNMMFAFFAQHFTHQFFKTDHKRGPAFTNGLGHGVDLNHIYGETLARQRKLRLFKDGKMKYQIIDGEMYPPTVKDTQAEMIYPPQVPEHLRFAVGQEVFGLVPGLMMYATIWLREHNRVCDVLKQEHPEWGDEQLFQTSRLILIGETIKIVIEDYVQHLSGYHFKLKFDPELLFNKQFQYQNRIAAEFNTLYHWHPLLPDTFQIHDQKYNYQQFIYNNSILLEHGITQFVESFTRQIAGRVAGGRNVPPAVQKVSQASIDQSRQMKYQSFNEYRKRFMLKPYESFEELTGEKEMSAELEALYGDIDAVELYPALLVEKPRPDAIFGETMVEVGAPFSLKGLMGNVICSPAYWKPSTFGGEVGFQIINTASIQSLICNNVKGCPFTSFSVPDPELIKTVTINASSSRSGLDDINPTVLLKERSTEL
Summary of the method: (§1)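 Screening kit with ovine COX-1 and human recombinant COX-2, run per manufacturer's protocol; percent inhibition of prostaglandin production measured for each isoform.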

[4] = target: T2, Prostaglandin G/H synthase 1 (Ovis aries) (UniProt P05979); assay: Inhibition of ovine COX1 at 100 uM; summary of the method: as §1
T2 sequence (whole entry): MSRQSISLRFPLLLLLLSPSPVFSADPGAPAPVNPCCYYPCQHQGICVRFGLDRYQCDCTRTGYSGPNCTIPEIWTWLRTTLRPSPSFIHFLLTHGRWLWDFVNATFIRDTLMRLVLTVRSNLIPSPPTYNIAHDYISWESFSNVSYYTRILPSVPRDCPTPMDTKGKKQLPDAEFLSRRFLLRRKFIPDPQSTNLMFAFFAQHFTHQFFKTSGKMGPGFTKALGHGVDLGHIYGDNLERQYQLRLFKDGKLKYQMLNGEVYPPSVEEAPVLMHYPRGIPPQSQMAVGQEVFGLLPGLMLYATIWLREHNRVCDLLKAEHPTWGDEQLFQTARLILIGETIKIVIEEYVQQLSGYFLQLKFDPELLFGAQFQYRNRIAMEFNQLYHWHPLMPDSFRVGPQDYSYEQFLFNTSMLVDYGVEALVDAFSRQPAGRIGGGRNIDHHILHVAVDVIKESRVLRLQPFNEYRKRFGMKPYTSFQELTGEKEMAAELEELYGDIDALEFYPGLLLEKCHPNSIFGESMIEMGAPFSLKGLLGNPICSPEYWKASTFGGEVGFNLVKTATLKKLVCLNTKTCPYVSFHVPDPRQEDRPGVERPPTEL

[5] = test system: THP-1; assay: Neuroprotective activity against LPS and IFN-gamma-stimulated neurotoxin production in human THP1 cell assessed as inhibition of THP1 cell secretion-induced toxicity to human SH-SY5Y cells after 72 hrs by MTT assay; type: functional, cell-based; conditions: THP-1, 72 h
Summary of the method: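 THP-1 cells pretreated 15 min with compound, then stimulated with LPS (0.5 µg/mL) plus IFN-γ (150 U/mL) for 24 h. Cell-free supernatant transferred to SH-SY5Y cells plated 24 h earlier (2 × 10^5 cells/mL). After 72 h, SH-SY5Y viability read by MTT (0.5 mg/mL, 1 h, 37 °C, OD570) or by LDH release (OD490, relative to Triton X-100 lysis). IC50 estimated.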

[6] = test system: SH-SY5Y (Homo sapiens); assay: Neuroprotective activity against LPS and IFN-gamma-induced human THP1 cell supernatant-induced death of human SH-SY5Y cells after 72 hrs by MTT assay; conditions: THP-1
[7] = test system: THP-1; assay: Cytotoxicity against human THP1 cells assessed as reduction in cell viability; type: cell-based
Summary of the method: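 THP-1 cells in DMEM-F12 with 5% FBS, 24-well plates, pretreated 15 min with compound or DMSO vehicle, then stimulated with LPS 0.5 µg/mL plus IFN-γ 150 U/mL for 24 h. Death read as supernatant LDH (iodonitrotetrazolium formazan, 490 nm, fraction of Triton X-100 lysate); survival by MTT; MCP-1 by ELISA. Concentration effects by randomized block ANOVA; 8–11 independent experiments.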

[8] = test system: Rattus norvegicus; assay: Antiinflammatory activity in Wistar albino rat sub-acute inflammatory model assessed as inhibition of formalin-induced paw edema at 20 mg/kg, po administered 1 hr prior to formalin challenge measured on day 1 relative to control; type: functional
Summary of the method: (§2)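 Male Wistar rats, 180–200 g, five per group, dosed orally 20 mg/kg daily for 7 consecutive days. Formalin (2%, 0.1 mL) injected subplantar into left hind paw under light ether 1 h after dosing, repeated on day 3. Paw volume measured plethysmographically on days 1 and 8; inhibition expressed relative to untreated controls.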

[9] = test system: Rattus norvegicus; assay: Antiinflammatory activity in Wistar albino rat assessed as inhibition of formalin-induced paw edema at 20 mg/kg, po administered 1 hr prior to formalin challenge measured after 3 hrs relative to control; type: functional
Summary of the method: (§3)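 Male Wistar rats, 180–200 g, groups of five; single oral dose 1 h before 2% formalin (0.1 mL) into subplantar left hind paw under light ether anaesthesia. Paw volume read by water plethysmometer at baseline and 1, 2, 3, 4 h; % inhibition = control (Vt−Vo) minus treated (Vt−Vo), over control, ×100. Means ± SEM; ANOVA with Student–Newman–Keuls.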

[10] = Acute toxicity in Wistar albino rat after 24 hrs; type: organism-based; conditions: in vivo, read-out: ALD50
Summary of the method: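 Male Wistar albino rats (180–200 g), fasted 24 h, groups of five; compound given orally in graded doses of 0.1–3.0 g/kg. Mortality recorded at each dose after 24 h to estimate approximate acute lethal dose (ALD50).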

[11] = test system: Rattus norvegicus; assay: Antiinflammatory activity in Wistar albino rat sub-acute inflammatory model assessed as inhibition of formalin-induced paw edema at 20 mg/kg, po administered 1 hr prior to formalin challenge measured on day 8 relative to control; type: functional; summary of the method: as §2
[12] = test system: Rattus norvegicus; assay: Toxicity in Wistar albino rat assessed as ulcerogenic activity at 300 mg/kg, po qd for 3 days; type: organism-based; set-up: dose 300 mg/kg, route oral; conditions: in vivo, 72 h
Summary of the method: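 Rats in groups of five, fasted 12 h with water ad libitum; oral dosing in two equal portions at 0 and 12 h for three days, 300 mg/kg per day; control given 1% gum acacia. Killed 6 h after last dose; stomach opened along greater curvature, saline-washed, inspected under 3× lens for hyperemia, hemorrhage, erosion or ulcer.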

[13] = test system: Rattus norvegicus; assay: Antiinflammatory activity in Wistar albino rat assessed as inhibition of turpentine oil-induced granuloma at 20 mg/kg, po qd for 7 days post turpentine oil challenge measured on day 8; type: functional
Summary of the method: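 In ether-anaesthetized male Wistar rats (five per group) a dorsal subcutaneous pouch is formed with 2 mL air, then 0.5 mL turpentine oil is injected. Oral dosing at 20 mg/kg starts 1 h before turpentine and continues 7 days. On day 8 the exudate is drawn by syringe and its volume recorded; % inhibition = (Vcontrol − Vtreated)/Vcontrol × 100.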

[14] = test system: Rattus norvegicus; assay: Antiinflammatory activity in po dosed Wistar albino rat assessed as inhibition of formalin-induced paw edema after 3 hrs relative to control; type: functional
[15] = test system: Rattus norvegicus; assay: Antiinflammatory activity in Wistar albino rat assessed as inhibition of formalin-induced paw edema at 20 mg/kg, po administered 1 hr prior to formalin challenge measured after 4 hrs relative to control; type: functional; summary of the method: as §3
[16] = test system: Rattus norvegicus; assay: Antiinflammatory activity in Wistar albino rat assessed as inhibition of formalin-induced paw edema at 20 mg/kg, po administered 1 hr prior to formalin challenge measured after 1 hr relative to control; type: functional; summary of the method: as §3
[17] = test system: Rattus norvegicus; assay: Antiinflammatory activity in Wistar albino rat assessed as inhibition of formalin-induced paw edema at 20 mg/kg, po administered 1 hr prior to formalin challenge measured after 2 hrs relative to control; type: functional; summary of the method: as §3

## COC(=O)c1nc2c(cnn2-c2ccccc2)c(=O)[nH]1
[1]
  Activity: inactive
[2]
  IC50: 100 µM
[3]
  inhibition: 14.2%
[4]
  inhibition: 16.4%
[5]
  IC50: 20 µM
[6]
  Activity: Active
[7]
  EC50: 40 µM

## N#Cc1cnn(-c2ccccc2)c1NC(=O)C(=O)NCCc1ccccc1
[7]
  EC50: 10 µM

## C[C@H](NC(=O)C(=O)Nc1c(C#N)cnn1-c1ccccc1)c1ccccc1
[8]
  inhibition in vivo at 20 mg/kg: 41%
[9]
  inhibition in vivo at 20 mg/kg: 38%
[10]
  LD50 at 24 h: > 300 mg/kg
[11]
  inhibition in vivo at 20 mg/kg: 35%
[12]
  Activity: 0%
[13]
  inhibition in vivo at 20 mg/kg: 49%
[14]
  ED50: 22.4 mg/kg
[15]
  inhibition in vivo at 20 mg/kg: 39%
[16]
  inhibition in vivo at 20 mg/kg: 37%
[17]
  inhibition in vivo at 20 mg/kg: 32%

## C[C@@H](NC(=O)C(=O)Nc1c(C#N)cnn1-c1ccccc1)c1ccccc1
[8]
  inhibition in vivo at 20 mg/kg: 39%
[9]
  inhibition in vivo at 20 mg/kg: 44%
[10]
  LD50 at 24 h: > 300 mg/kg
[11]
  inhibition in vivo at 20 mg/kg: 33%
[12]
  Activity: 0%
[13]
  inhibition in vivo at 20 mg/kg: 39%
[14]
  ED50: 18.9 mg/kg
[15]
  inhibition in vivo at 20 mg/kg: 50%
[16]
  inhibition in vivo at 20 mg/kg: 56%
[17]
  inhibition in vivo at 20 mg/kg: 36%

## COc1ccc2c(c1)c(CC(=O)O)c(C)n2C(=O)c1ccc(Cl)cc1 [INDOMETHACIN]
[12]
  Activity: 100%

## N#Cc1cnn(-c2ccccc2)c1NC(=O)C(=O)NCCCN1CCOCC1
[2]
  IC50: > 500 µM
[5]
  IC50: 100 µM
[7]
  EC50: > 500 µM

## N#Cc1cnn(-c2ccccc2)c1NC(=O)C(=O)NC1CCCCC1
[2]
  IC50: > 500 µM
[5]
  IC50: 250 µM
[7]
  EC50: 80 µM

## Cc1ccc(-c2cc(C(F)(F)F)nn2-c2ccc(S(N)(=O)=O)cc2)cc1 [CELECOXIB]
[8]
  inhibition in vivo at 20 mg/kg: 37%
[9]
  inhibition in vivo at 20 mg/kg: 56%
[2]
  IC50: 70 µM
[11]
  inhibition in vivo at 20 mg/kg: 41%
[12]
  Activity: 0%
[13]
  inhibition in vivo at 20 mg/kg: 46%
[14]
  ED50: 15.7 mg/kg
[15]
  inhibition in vivo at 20 mg/kg: 47%
[5]
  IC50: 5 µM
[16]
  inhibition in vivo at 20 mg/kg: 38%
[17]
  inhibition in vivo at 20 mg/kg: 41%
